UBC9 SUMO inh: inhibitors of in vitro SUMOylation cascade, primary screen, biochemical, HTRF, uHTS | SUMO-conjugating enzyme UBC9 (Homo sapiens), P63279 | HTRF SUMOylation assay, SAE1/SAE2 + UBC9 | inhibition, % at 35 µM | hit rate 0.36% among 290,000 | AID 2006, 2009; in the data active = inhibition above about 50%, passing the limit was not always enough
HNF4A DNA FP: change in binding of human HNF4A to DNA, primary screen, biochemical, fluorescence polarization, FITC-DNA. Hepatocyte nuclear factor 4-alpha (Homo sapiens), P41235. 1 h. activity change, % at 10 µM. hit rate 0.3% among 360,000; in the data active = activity change above about 30%, passing the limit was not always enough
TPT1 inh: Candida albicans TPT1 enzyme inhibitors, primary screen, biochemical, fluorescence polarization. tRNA 2'-phosphotransferase TPT1 (Candida albicans SC5314). inhibition, % at 5 µM. hit rate 0.81% among 300,000. AID 1962, 2009. recombinant caTPT1, FP RNA substrate dephosphorylation;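 active = inhibition above the mean of all tested compounds plus 3 SD, set per screening campaign, cut at about 24% in these data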;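 note: plate controls were DMSO alone for no effect and ferristatin control at 100 nM for full effect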
CSN inh: inhibitors of CSN-mediated cullin deneddylation, primary screen, biochemical, fluorescence polarization, uHTS; COP9 signalosome complex subunit 5 (Homo sapiens), Q92905; Purified CSN, SCF-Nedd8-OG deneddylation; inhibition, % at 12.5 µM; hit rate 0.38% among 360,000; AID 651999, 2013;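 active = pattern-corrected inhibition above about 35%, with an unprinted fluorescence ratio check between 0.5 and 1.5, limit read from the data, passing the limit was not always enough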;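 note: 0% = enzyme with substrate and 100% = substrate without enzyme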
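Test system: purified human Csn5 enzyme expressed in HEK293T cells. Amount: 0.24 nM enzyme. Reagent: SCFSkp2-Nedd8OG substrate at 10 nM final. Schedule: 90 min incubation of compound, enzyme and substrate at room temperature. Detection: fluorescence polarization. Read-out: % inhibition of substrate cleavage by Csn5.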
SENP1 FRET inh: human SENP1 catalytic domain inhibitors, primary screen, biochemical, FRET, uHTS; recombinant SENP1 catalytic domain, CyPet-SUMO1-YPet FRET cleavage; hit rate 0.21% among 360,000; Sentrin-specific protease 1 (Homo sapiens), Q9P0U3; inhibition, % at 10 µM;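 active = inhibition at least 30% at 10 µM, raw YFP signal under a set limit, fluorescence ratio 0.5 to 1.5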;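 note: 0% = enzyme with DMSO and 100% = no enzyme wells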
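Assay system – human recombinant His6-tagged SENP1 catalytic domain enzyme · Input – SENP1 enzyme, 20 pM final · Buffer or medium – Tris pH 8 buffer plus EDTA, NaCl, BME, BSA, NP40, catalase · Schedule – 50 min reaction at room temperature · Technique – FRET read of cyan and yellow fluorescence · Control set – no-enzyme wells low, DMSO-plus-enzyme wells high control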
Rpn11 block: Rpn11 (PSMD14) deubiquitinase inhibitors, primary screen, biochemical, fluorescence polarization, uHTS | human 26S proteasome, Ub4-pepOG fluorescence polarization; 20S core pre-blocked with epoxomicin | calls only at 20 µM | hit rate 0.59% among 360,000;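 active = inhibition at 20 µM, scaled to each plate's controls, above about 33%, limit read from the data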
Rpn11 inh conf: Rpn11 (PSMD14) deubiquitinase inhibitors, confirmation, biochemical, fluorescence polarization, single concentration. shares compounds with Rpn11 block. purified human 26S proteasome, Ub4-pepOG fluorescence polarization; proteasome pretreated with epoxomicin. inhibition, % at 20 µM. hit rate 29% among 1,900. AID 602318, 2012
MMP-2 counter-1: MMP-2 enzyme inhibition, confirmation, counter-screen for RPN11 inhibitor project, biochemical, fluorescence, single concentration | hit rate 4% among 1,900 | inhibition, % at 20 µM | shares compounds with Rpn11 block | recombinant MMP-2, FRET peptide cleavage fluorescence | AID 602330, 2012;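 note: human MMP-2 activated beforehand with APMA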
Target sequence (P08253 whole entry, looked up): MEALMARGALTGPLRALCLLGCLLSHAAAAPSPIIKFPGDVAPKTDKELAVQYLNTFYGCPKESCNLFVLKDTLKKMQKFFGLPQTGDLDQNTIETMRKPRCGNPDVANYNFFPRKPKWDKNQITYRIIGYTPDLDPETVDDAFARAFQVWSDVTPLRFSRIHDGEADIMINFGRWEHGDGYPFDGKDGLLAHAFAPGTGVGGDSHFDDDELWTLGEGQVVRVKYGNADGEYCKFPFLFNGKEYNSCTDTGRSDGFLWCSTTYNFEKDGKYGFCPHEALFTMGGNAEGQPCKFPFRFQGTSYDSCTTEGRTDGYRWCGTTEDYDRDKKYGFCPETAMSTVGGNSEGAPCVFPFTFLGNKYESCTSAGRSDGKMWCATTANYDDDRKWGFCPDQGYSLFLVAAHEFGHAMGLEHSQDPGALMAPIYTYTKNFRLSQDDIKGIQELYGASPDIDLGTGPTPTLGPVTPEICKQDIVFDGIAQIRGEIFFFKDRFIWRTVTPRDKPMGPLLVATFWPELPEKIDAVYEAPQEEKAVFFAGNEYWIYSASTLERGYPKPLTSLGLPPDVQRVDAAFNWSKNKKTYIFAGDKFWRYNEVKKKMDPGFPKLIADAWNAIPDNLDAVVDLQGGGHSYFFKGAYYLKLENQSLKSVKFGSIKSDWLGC
Thrombin inh: bovine thrombin protease inhibition, confirmation, counter-screen for Rpn11 inhibitor project, biochemical, fluorescence polarization, single concentration | shares compounds with Rpn11 block | bovine thrombin cleavage of Ub4-pepOG | inhibition, % at 20 µM | hit rate 13% among 1,900;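 active = mean inhibition at least 40% at 20 µM, or signal 3 deviations below plate average, so some actives read negative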;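 note: plate controls were thrombin with DMSO for no effect and buffer wells lacking thrombin for full effect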
SENP1 inh conf: human SENP1 catalytic domain inhibitors, confirmation, biochemical, FRET endpoint, single concentration. shares compounds with SENP1 FRET inh. recombinant SENP1, CyPet-SUMO1-YPet FRET cleavage. inhibition, % at 10 µM. hit rate 34% among 520. AID 651678, 2012; in the data active = inhibition mostly above about 35%, no sharp cut-off; inactive = mostly below about 32%;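 note: 0% = enzyme with DMSO and 100% = no enzyme control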
SENP1 kin conf: human SENP1 catalytic domain inhibitors, confirmation, biochemical, kinetic FRET, single concentration; shares compounds with SENP1 FRET inh; recombinant SENP1, CyPet-SUMO1-YPet FRET kinetic cleavage; inhibition, % at 10 µM; hit rate 26% among 520; AID 651690, 2012; in the data active = inhibition mostly above about 32%, no sharp cut-off; inactive = mostly below about 29%;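 note: 0% = DMSO with enzyme and 100% = no enzyme substrate only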
CSN5 deneddyl: Csn5 deneddylation inhibitors, confirmation, biochemical, fluorescence polarization, single concentration, SCF-Nedd8OG substrate. shares compounds with CSN inh. hit rate 62% among 540. AID 720654, 2013. inhibition, % at 16.6 µM. Csn5 deneddylation of SCF-Nedd8OG, 90 min; in the data active = inhibition above about 50%;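 note: 0% = DMSO with enzyme and 100% = no enzyme wells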
MMP-2 counter-2: MMP-2 protease inhibition counter-screen, confirmation, counter-screen for CSN deneddylation inhibitor project, biochemical, fluorescence, single concentration | recombinant MMP-2, FRET substrate fluorescence, 60 min | inhibition, % at 16.6 µM | shares compounds with CSN inh | hit rate 33% among 540;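 active = corrected plate-normalized z-score of 5 or more, or -5 or less, or inhibition of 15% or more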;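 note: plate controls were DMSO wells with enzyme for no effect and buffer wells lacking MMP-2 for full effect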
Thrombin cntr: counter-screen for CSN deneddylation inhibitors: bovine thrombin inhibition; shares compounds with CSN inh; inhibition, % at 16.6 µM; AID 720656; bovine thrombin cleavage of Ub4-pepOG, fluorescence polarization; hit rate 49% among 540;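 active = inhibition at or above a set limit, with a fluorescence interference ratio between 0.5 and a set maximum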
HNF4A confirm: change in HNF4A binding to DNA, retest, confirmation, biochemical, fluorescence polarization, FITC-DNA; shares compounds with HNF4A DNA FP; 1 h; activity change, % at 12.5 µM; hit rate 99% among 210; call rule not given here
Starred values were filed as active, the others as inactive; i = inactive; · = no result given; + = active, no number; ! = not active in a repeat. Hits are enriched below; roughly 1.8% of the tested compounds scored in any of these assays. Cut-off read from the data, not from the text of the source, unless noted: active = inhibition above about 40%; inactive = the rest.

SMILES	UBC9 SUMO inh	HNF4A DNA FP	TPT1 inh	CSN inh	SENP1 FRET inh	Rpn11 block	CSN5 deneddyl	MMP-2 counter-2	Thrombin cntr	others
O=C(/C=C/c1ccccc1)NCCc1cnc[nH]1	10	2	-5	5	0	i	·	·	·
COC(=O)C1=C(c2ccc(OC(F)(F)F)cc2)C[C@@H]2CC[C@H]1N2C(=O)N1CCCC1	·	-1	·	-5	3	i	·	·	·
Nc1cccc2c1Cc1cc([N+](=O)[O-])ccc1-2	·	4	·	2	73*	i	·	·	·	SENP1 inh conf=0;SENP1 kin conf=0
Cn1ncnc2c(=O)n(C)c(=O)nc1-2	102*	112	3	74*	38*	i	-21	-7	-37
Cc1ccc(N2C(=O)NC(=O)C3(Cc4ccccc4N4CCN(c5ccccc5)CC43)C2=O)cc1 (stereo not given)	13	-6	20	3	3	i	·	·	·
CN1/C(=C\C=C2C(=O)NC(=S)NC2=O)C(C)(C)c2ccccc21	-10	60	·	-105	-6	i	·	·	·
O=c1[nH]c(=S)[nH]c(O)c1N=Nc1ccc2c(c1)OCO2	1	42*	10	13	19	+	·	·	·	Rpn11 inh conf=17;MMP-2 counter-1=32;Thrombin inh=11;HNF4A confirm=46*
CCOC(=O)c1c(N)n(CCN2CCCCC2)c2nc3ccccc3nc12	18	-3	4	10	-120	i	·	·	·
O=c1c2ccccc2nc(/C=C/c2ccc([N+](=O)[O-])o2)n1-c1ccc(O)cc1	23	177	·	50*	-3	·	65*	-1	46*
CC1=C(O)C(=O)C=C2C1=CC=C1C2(C)CCC2(C)C3CC(C)(C(=O)O)CCC3(C)CCC12C (stereo not given)	·	-7	·	42*	-2	i	·	10	-1
CCCCn1c(NS(=O)(=O)c2ccccc2)c(C(=O)OCC)c2nc3ccccc3nc21	100*	1	2	63*	-28	i	103*	7	-32
Cc1cc(N(CCCl)CCCl)ccc1C=Cc1ccncn1	·	67*	·	41*	-32	·	53*	-23	37*
CN(C)[C@@H]1C(=O)C(C(N)=O)=C(O)[C@@]2(O)C(=O)C3=C(O)c4c(O)cccc4[C@@](C)(O)C3[C@H](O)C12 (stereo not given in full)	·	-57	-31	37*!	25	·	89*	9	13
C=CCn1c(O)c(C=NCCN2CCNCC2)c(=O)[nH]c1=O	19	3	5	-7	-10	i	·	·	·
Cc1cccc(N=Cc2c(O)n(-c3ccccc3C)c(=O)[nH]c2=O)c1	-5	1	3	-1	-3	i	·	·	·
Clc1cccc(N2Cc3cc(-c4ccccc4)ccc3-n3nncc3C2)c1	·	-4	·	69*	4	i	66*	14	25*
C/C=C/CC#N	·	1	·	-1	1	i	·	·	·
Cc1cc(/C=C2\C(=O)NC(=O)N(C)C2=O)c(C)n1-c1ccc2c(c1)OCO2	34	-2	16	3	35*	i	·	·	·	SENP1 inh conf=-21;SENP1 kin conf=19
Cc1cc(/C=C2/C(=O)NC(=O)N(C)C2=O)c(C)n1-c1ccccc1	16	-4	1	-5	-2	i	·	·	·
Fc1ccc(Cn2nnnc2C(c2ccc(F)cc2)N2CC=C(c3ccc(F)cc3)CC2)cc1 (stereo not given)	-16	0	2	-1	2	i	·	·	·
